Test results from ChEMBL document CHEMBL3797027, “Potent anti-proliferative actions of a non-diuretic glucosamine derivative of ethacrynic acid” (Bioorg Med Chem Lett, 2016).
pIC50: −log10 of the molar value. Active and inactive are the calls of the source. No cut-off for these calls is given here.

Columns and labels:
Mus musculus = assay: Toxic diuretic effect in 12 hrs fasted CD1 mouse assessed as increase in urine output at 10 mg/kg, ip measured 0 to 6 hrs post dose relative to untreated control; type: toxicity, organism-based; conditions: in vivo
Method in brief: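 Female CD-1 mice fasted 12 h, then given compound IP at 10 mg/kg in PEG/EtOH/H2O (54:14:32). Vehicle control group included. Mice were housed singly in metabolic cages with free access to water. Voided urine was collected in graduated tubes under the cages over 0–6 h and 6–24 h after injection.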

[1] = Cytotoxic activity against human H1299 cells assessed as inhibition of cell proliferation incubated for 72 hrs by MTT assay; type: functional, cell-based; conditions: NCI-H1299, 72 h
Method in brief: (§1)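 MTT cell survival assay. IC50 is the concentration that inhibits tumour cell proliferation by 50%, read from cell survival curves. Values are given as mean ± SD of three independent experiments.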

[2] = Cytotoxic activity against human GBM10 cells assessed as inhibition of cell proliferation incubated for 72 hrs by MTT assay; type: functional, cell-based; conditions: GBM10, 72 h; method in brief: as §1
[3] = Cytotoxic activity against human SF188 cells assessed as inhibition of cell proliferation incubated for 72 hrs by MTT assay; type: functional, cell-based; conditions: SF-188, 72 h; method in brief: as §1
[4] = Cytotoxic activity against human SKBR3 cells assessed as inhibition of cell proliferation incubated for 72 hrs by MTT assay; type: functional, cell-based; conditions: SK-BR-3, 72 h; method in brief: as §1
MDA-MB-231 = assay: Cytotoxic activity against human MDA-MB-231 cells assessed as inhibition of cell proliferation incubated for 72 hrs by MTT assay; type: functional, cell-based; method in brief: as §1
MDA-MB-468 = assay: Cytotoxic activity against human MDA-MB-468 cells assessed as inhibition of cell proliferation incubated for 72 hrs by MTT assay; type: functional, cell-based; conditions: MDA-MB-468, 72 h; method in brief: as §1
MCF7 = assay: Cytotoxic activity against human MCF7 cells assessed as inhibition of cell proliferation incubated for 72 hrs by MTT assay; type: functional, cell-based; conditions: MCF7, 72 h; method in brief: as §1
HT-29 = assay: Cytotoxic activity against human HT-29 cells assessed as inhibition of cell proliferation incubated for 72 hrs by MTT assay; type: functional, cell-based; conditions: HT-29, 72 h; method in brief: as §1
[5] = Cytotoxic activity against human HCT116 cells assessed as inhibition of cell proliferation incubated for 72 hrs by MTT assay; type: functional, cell-based; conditions: HCT-116, 72 h; method in brief: as §1
[6] = Cytotoxic activity against human HT1080 cells assessed as inhibition of cell proliferation incubated for 72 hrs by MTT assay; type: functional, cell-based; conditions: HT-1080, 72 h; method in brief: as §1
[7] = Cytotoxic activity against human MCF10A cells assessed as inhibition of cell proliferation incubated for 72 hrs by MTT assay; type: cell-based; conditions: mcf-10a; method in brief: as §1

C=C(CC)C(=O)c1ccc(OCC(=O)O)c(Cl)c1Cl [ETHACRYNIC ACID]
fold change (FC) (Mus musculus): <= 6
pIC50 [1]: 4.35
pIC50 [2]: 4.52
pIC50 [3]: 4.50
pIC50 [4]: 4.47
pIC50 (MDA-MB-231; MDA-MB-231, 72 h): 4.34
pIC50 (MDA-MB-468): 4.09
pIC50 (MCF7): 4.54
pIC50 (HT-29): 4.20
pIC50 [5]: 4.52
pIC50 [6]: 4.26

N[C@H]1C(O)O[C@H](CO)[C@@H](O)[C@@H]1O (stereo partly drawn) [GLUCOSAMINE]
growth inhibition (GI) (MDA-MB-231): inactive
Activity [7]: Non-toxic
